Measurements collected from several papers.
Compare with care: the assays were run in different laboratories.
KIT: Mast/stem cell growth factor receptor Kit (KIT, Homo sapiens, UniProt P10721)
KIT D816V: Mast/stem cell growth factor receptor Kit (KIT, Homo sapiens, UniProt P10721, D816V)

Compound | target | observed | mode | technique | concentration | measurement | result
Cn1cncc1[C@@](O)(COc1ccc(C#N)cc1-c1ccc(OC(F)(F)F)cc1)c1ccc(C#N)cc1 | Mast/stem cell growth factor receptor Kit (KIT, Homo sapiens, UniProt P10721, A829P) | cell-free assay | – | competition with immobilised ligand | 1 µM | remaining binding | 100%
COCc1c(-c2cc3cc(C)cc(OC)c3s2)c2c(N)ncnn2c1CN1CCNC(=O)C1 | Mast/stem cell growth factor receptor Kit (KIT, Homo sapiens, UniProt P10721, L576P) | cell-free assay | – | competition with immobilised ligand | 1 µM | inhibition | 93.1%
O=c1[nH]c2ccccc2n1C1CCN(Cc2ccc(-c3[nH]c4cc5ncnc5cc4nc3-c3ccccc3)cc2)CC1 | KIT | cell-free assay | – | – | 0.5 µM | remaining signal | 91.7%
Cn1cc(-c2cc(F)cc(N3CCn4c(cc5c4CCCC5)C3=O)c2CO)cc(Nc2ccc(N3CCN(C4COC4)CC3)cn2)c1=O | KIT | enzyme activity | inhibitor | – | 0.1 µM | inhibition | 5%
COc1ncccc1-c1cnn2ccc(N3CCN(C(=O)OC(C)C)CC3)nc12 | KIT | binding | – | competition with immobilised ligand | 1 µM | remaining binding | 84%
Cc1nn(C)cc1-c1nc2c(N3CCN(Cc4ccc(Cl)cc4)CC3)c(Cl)cnc2[nH]1 | KIT D816V | binding | – | competition with immobilised ligand | 1 µM | remaining binding | 9.2%
Nc1ncc(-c2nc(N3CCOCC3)nc(N3CCOCC3)n2)c(C(F)F)n1 | KIT D816V | binding | – | competition with immobilised ligand | 10 µM | remaining binding | 58%
C#Cc1n[nH]c2c(-c3cn(C(C)c4ccccn4)c(=O)[nH]c3=O)cc(F)cc12 (centres unmarked) | KIT | enzyme activity | inhibitor | – | 1 µM | inhibition | -6.3%
C=CC(=O)Nc1cccc(CN2C(=O)N(c3c(Cl)c(OC)cc(OC)c3Cl)Cc3cnc(NCCCCN(CC)CC)nc32)c1 | KIT | binding | – | competition with immobilised ligand | 10 µM | remaining binding | 1.2%
Cn1cc(-c2cccc(N3CCc4c(sc5c4CC(C)(C)C5)C3=O)c2CO)cc(Nc2ccncn2)c1=O | KIT | enzyme activity | inhibitor | – | 1 µM | inhibition | -11%
C#Cc1n[nH]c2c(-c3cn([C@@H](C)c4ccccc4)c(=O)[nH]c3=O)cc(F)cc12 | KIT | enzyme activity | inhibitor | – | 0.1 µM | inhibition | 0.1%
